Data published in ChEMBL document CHEMBL6092204, “Synthesis of pyridyl pyrimidine hedgehog signaling pathway inhibitors and their antitumor activity in human pancreatic cancer” (Eur J Med Chem, 2024).
The source made the active and inactive calls. The calls are words filed in the database; no cut-off is given here.

Assays:
[1] = Inhibition of Hh signaling pathway in mouse NIH3T3 cells incubated for 48 hrs by Gli luciferase reporter assay; assay type: cell-based; conditions: NIH3T3, 48 h
Outline: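 Reporter cells were seeded in 96-well plates, incubated overnight, then treated for 48 h. Lysate luciferase activity was measured with a dual-luciferase system, and firefly signal was normalised to Renilla.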

BXPC-3 [2] = assay: Induction of apoptosis in human BXPC-3 cells assessed as necrotic cells at 10 uM incubated for 48 hrs by Annexin V-FITC/PI staining based flow cytometry (reference value: 0.71 %); assay type: functional
BxPC-3 [3] = assay: Antitumor activity aginst human BxPC-3 cells xenografted in BALB/c nude mouse assessed as tumor growth inhibition at 15 mg/kg, ip qd for 21 days; conditions: time 21.0 day
BXPC-3 [4] = assay: Induction of apoptosis in human BXPC-3 cells assessed as late apoptotic cells at 10 uM incubated for 48 hrs by Annexin V-FITC/PI staining based flow cytometry (reference value: 6.72 %); assay type: functional
BXPC-3 [5] = assay: Induction of apoptosis in human BXPC-3 cells assessed as viable cells at 10 uM incubated for 48 hrs by Annexin V-FITC/PI staining based flow cytometry (reference value: 91.5 %); assay type: functional; conditions: read-out: Activity
PANC-1 [6] = assay: Induction of apoptosis in human PANC-1 cells assessed as viable cells at 10 uM incubated for 48 hrs by Annexin V-FITC/PI staining based flow cytometry (reference value: 93.2 %); assay type: functional; conditions: read-out: Activity
PANC-1 [7] = assay: Induction of apoptosis in human PANC-1 cells assessed as necrotic cells at 10 uM incubated for 48 hrs by Annexin V-FITC/PI staining based flow cytometry (reference value: 2.24 %); assay type: functional
PANC-1 [8] = assay: Induction of apoptosis in human PANC-1 cells assessed as early apoptotic cells at 10 uM incubated for 48 hrs by Annexin V-FITC/PI staining based flow cytometry (reference value: 1.88 %); assay type: functional
PANC-1 [9] = assay: Induction of apoptosis in human PANC-1 cells assessed as late apoptotic cells at 10 uM incubated for 48 hrs by Annexin V-FITC/PI staining based flow cytometry (reference value: 2.74 %); assay type: functional
BXPC-3 [10] = assay: Induction of apoptosis in human BXPC-3 cells assessed as early apoptotic cells at 10 uM incubated for 48 hrs by Annexin V-FITC/PI staining based flow cytometry (reference value: 1.11 %); assay type: functional

| Structure (SMILES) | IC50 [1] [nM] | further results |
| --- | --- | --- |
| COc1cc(NC(=O)c2ccc(Nc3nccc(-c4cccnc4)n3)cc2)cc(OC)c1OC | 18.6 | – |
| O=C(Nc1cccnc1)c1ccc(Nc2nccc(-c3cccnc3)n2)cc1 | 28.1 | – |
| COc1cc(NC(=O)c2ccc(Nc3nccc(-c4cccnc4)n3)cc2)cc(OC)c1 | 29.7 | – |
| CCOc1ccc(NC(=O)c2ccc(Nc3nccc(-c4cccnc4)n3)cc2)cc1 | 12.2 | – |
| COc1ccc(NC(=O)c2ccc(Nc3nccc(-c4cccnc4)n3)cc2)cc1OC | 22.5 | – |
| Cc1ccccc1NC(=O)c1ccc(Nc2nccc(-c3cccnc3)n2)cc1 | 14.6 | – |
| CS(=O)(=O)c1ccc(C(=O)Nc2ccc(Cl)c(-c3ccccn3)c2)c(Cl)c1 [VISMODEGIB] | 15.1 | Activity (BXPC-3 [2]): 0.77%; inhibition (BxPC-3 [3]): Active; Activity (BXPC-3 [4]): 7.55%; viability at 10 µM (BXPC-3 [5]): 90.6%; viability at 10 µM (PANC-1 [6]): 91.8%; Activity (PANC-1 [7]): 2.68%; Activity (PANC-1 [8]): 2.2%; Activity (PANC-1 [9]): 3.3%; Activity (BXPC-3 [10]): 1.05% |
| COc1ccccc1NC(=O)c1ccc(Nc2nccc(-c3cccnc3)n2)cc1 | 9.1 | – |
| O=C(Nc1ccc(N2CCOCC2)c(F)c1)c1ccc(Nc2nccc(-c3cccnc3)n2)cc1 | 33.5 | – |
| Cc1cccc(NC(=O)c2ccc(Nc3nccc(-c4cccnc4)n3)cc2)c1 | 13.8 | – |
| O=C(Nc1cccc(F)c1)c1ccc(Nc2nccc(-c3cccnc3)n2)cc1 | 15.9 | – |
| O=C(Nc1ccc(F)cc1)c1ccc(Nc2nccc(-c3cccnc3)n2)cc1 | 35.3 | – |
| Cc1ccc(NC(=O)c2ccc(Nc3nccc(-c4cccnc4)n3)cc2)cc1F | 46.4 | – |
| O=C(Nc1ccc(Cl)cc1)c1ccc(Nc2nccc(-c3cccnc3)n2)cc1 | 24.8 | – |
| COc1ccc(NC(=O)c2ccc(Nc3nccc(-c4cccnc4)n3)cc2)cc1 | 14.2 | – |
| O=C(Nc1cccc(C(F)(F)F)c1)c1ccc(Nc2nccc(-c3cccnc3)n2)cc1 | 25.6 | – |
| Cc1cc(F)cc(NC(=O)c2ccc(Nc3nccc(-c4cccnc4)n3)cc2)c1 | 10.3 | – |
| O=C(Nc1ccc(N2CCOCC2)cc1)c1ccc(Nc2nccc(-c3cccnc3)n2)cc1 | 17.3 | – |
| CN1CCN(c2ccc(NC(=O)c3ccc(Nc4nccc(-c5cccnc5)n4)cc3)cc2)CC1 | 4.5 | – |
| CNCc1ccc(C)c(NC(=O)c2ccc(Nc3nc(-c4ccccc4)c4ccccc4n3)cc2)c1 [BMS-833923] | 5.5 | – |
